The list is not random: actives were taken first. Their share in the collection is about 3.8%.
Yeast life ext – yeast lifespan extension; S. cerevisiae growth with nicotinamide, OD615; deaD strain in restrictive glucose medium; inhibition of the nicotinamide effect, % at 10 µM; 0.68% of 130,000 active; AID 775;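 active = inhibition above a set limit, placed 3 SD over the median of all compounds, cut at about 26% in these data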;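 note: 0% = nicotinamide-treated wells and 100% = cells grown without nicotinamide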
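Measured by: optical density (absorbance) at 615 nm; System: modified budding yeast, DeaD strain; Medium: restrictive CSMM-D dextrose medium; Timing: 4 h preincubation then 48 h treatment at 30 °C.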
Yeast growth inh – yeast BB579 growth reduction in restrictive medium | S. cerevisiae BB579 growth, OD615, 48 h | inhibition, % at 10 µM | 0.51% of 140,000 active;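 active = inhibition above a set limit, 3 SD over the mean compound inhibition, cut at about 44% in these data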
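Test system: DeaD yeast strain BB579 / Buffer or medium: restrictive glucose-based CSMM-D medium / Doses: single 10 µM dose / Schedule: 4 h cell preincubation, 48 h compound exposure, 30 °C humidified / Technique: culture absorbance at 615 nm / Controls: amphotericin B positive control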
Measles CPE – protection of cells from measles virus; Measles virus-infected cells, CPE protection, absorbance; 1.5% of 140,000 active; protection (pct of control), % at 4 µM; AID 841; in the data active = protection mostly above about 24%, no sharp cut-off; inactive = mostly below about 26%
RAM inhibit – yeast RAM network inhibition | S. cerevisiae dse1pr::URA3 reporter, 5-FOA growth OD615, 2 d; analog-sensitive cbk1-as2 kinase mutant strain | inhibition, % at 50 µM | AID 868 | 1.8% of 190,000 active;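 active = inhibition above a set limit, 3 SD over mean compound inhibition, cut at about 8.4% in these data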;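 note: 0% = DMSO-only wells with no growth and 100% = 10 µM 1-NA-PP1 full growth; inhibition rescues growth on 5-FOA so higher OD means more RAM inhibition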
RAM 5-FOA – RAM network inhibitors in efflux-deficient yeast | shares compounds with RAM inhibit | max inhibition, % | S. cerevisiae efflux-deficient reporter strain, 5-FOA growth OD615, 2 days | 1,200 tested, under 10 active; call rule not given here;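 note: plate controls were vehicle for no effect and reference inhibitor for full effect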
Numbers without * were called inactive; x = no result shown.

SMILES	Yeast life ext	Yeast growth inh	Measles CPE	RAM inhibit	RAM 5-FOA
CCN1C(=O)/C(=C/c2ccc3c(c2)CCN3CCCCl)C(=O)NC1=S	21	-38	2	16*	5
CCOCCSc1nc2c(c(-c3cccs3)c1C#N)CC/C2=C/c1cccs1	7	-5	7	12*	3
CC(c1ccccc1)n1cncc1C(=O)N1CCCC1=O (centres undefined)	-18	-8	7	2	x
CCCCN1C(=O)/C(=C/c2ccc(N3CCCCCC3)cc2)C(=O)NC1=S	0	-24	9	5	x
CCOP(=O)(OCC)C(Nc1cccc(C(F)(F)F)c1)c1ccc(Br)cc1 (centres undefined)	2	-7	x	12*	1
CCOC(=O)c1c(-c2ccc(OC)cc2)oc2ccc(OC(=O)N(C)C)cc12	-15	-43	5	14*	1
O=C1NC(=O)N(Cc2ccccc2)C(=O)/C1=C\c1ccco1	x	x	x	0	x
CCCCCn1c(=O)c(C(=O)Nc2cnccn2)c(O)c2ccccc21	x	x	x	12*	2
Cc1ccc(/C=C/C2=NN(Cc3ccc(Cl)c(Cl)c3)C(=O)CC2)cc1	-5	-49	23	12*	4
Cc1cc(C=C2C(=O)NC(=O)NC2=O)c(C)n1-c1ccc2c(c1)OCO2	-4	-19	14	3	x
O=[N+]([O-])/C=C/c1c(OCc2ccccc2)ccc2ccccc12	14	-50	-1	13*	5
CC1CCc2c(sc3nc(CSc4n[nH]c(N)n4)[nH]c(=O)c23)C1 (centres undefined)	1	-27	10	12*	3
CCCCCn1c(=O)c(C(=O)Nc2nc(CC(=O)OCC)cs2)c(O)c2ccccc21	x	x	x	25*	3
Cc1oc2ccc(OC(=O)N(C)C)cc2c1C(=O)OC(C)C	-6	-12	3	1	x
CN1CCC(C)(O)C2CCCCC21 (centres undefined)	x	x	x	2	x
CC(C)[C@H](CN(N=O)[C@@H](Cc1ccccc1)CN(C)N=O)N(CCc1ccccc1)N=O	x	x	x	13*	4
CN(C)C1=NP(N(C)C)(N(C)C)=NC(c2ccccc2)=N1	-5	-60	7	-1	x
O=c1[nH]c(=O)n(Cc2ccco2)c(O)c1C=NCCCn1ccnc1	-15	-5	5	0	x
CN(C)c1ccc(/C=C/C=C2/C(=O)NC(=O)N(c3ccccc3)C2=O)cc1	x	x	x	26*	12
COc1cc(N2CCOCC2)ccc1/C=C1\C(=O)NC(=O)N(Cc2ccc3c(c2)OCO3)C1=O	x	x	x	4	x
CC12CN3CC(C)(CN(C1)C31CCOCC1)C2=O	x	-2	5	1	x
O=[N+]([O-])/C=C1\NCCN1Cc1ccc(Cl)nc1	1	9	7	4	x
